Sampled rows, rich in hits. Any-hit rate of the full collection: about 1.4%.
GSK3 alpha inh – blocks human GSK-3 alpha kinase; AID 2650; ADP-Glo luminescence, 60 min; hit rate 0.1% among 320,000; inhibition, % at 10 µM; P49840;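 active means more than half of replicates show inhibition above 20%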;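 further: GST-tagged GSK-3 alpha with peptide substrate and 25 µM ATP; 0% = DMSO neutral wells and 100% = GW8510 positive control wells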
Target sequence (P49840 whole entry, looked up): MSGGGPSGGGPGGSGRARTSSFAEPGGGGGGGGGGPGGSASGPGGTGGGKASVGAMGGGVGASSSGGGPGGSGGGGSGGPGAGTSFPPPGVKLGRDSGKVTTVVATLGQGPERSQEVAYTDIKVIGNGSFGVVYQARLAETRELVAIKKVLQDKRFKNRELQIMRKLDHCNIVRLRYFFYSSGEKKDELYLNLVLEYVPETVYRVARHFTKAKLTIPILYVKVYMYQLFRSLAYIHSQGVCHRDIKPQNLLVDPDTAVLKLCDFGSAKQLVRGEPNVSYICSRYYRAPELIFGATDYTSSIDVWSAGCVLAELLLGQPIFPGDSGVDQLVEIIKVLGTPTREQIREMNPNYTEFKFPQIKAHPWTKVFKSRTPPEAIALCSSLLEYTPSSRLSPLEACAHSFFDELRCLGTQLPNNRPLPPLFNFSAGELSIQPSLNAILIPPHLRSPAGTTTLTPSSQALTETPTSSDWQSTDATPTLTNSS
HIV Env fusion – inhibitors of HIV Env-mediated cell fusion. HeLa-JRFL Env/CEM21 cell fusion, luciferase. inhibition, % at 12.3 µM. hit rate 1.1% among 360,000. AID 651610;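 active means mean replicate inhibition score of at least 50 and every replicate individually at or above 50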;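 further: 0% = plate neutral controls and 100% = maraviroc near 300 nM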
STK33 inh – inhibitors of human STK33 kinase; purified STK33, MBP phosphorylation, ADP-Glo luminescence; inhibition, % at 10 µM; hit rate 0.073% among 320,000;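 active means inhibition at or above 25%, using the most active replicate where run in duplicate; inactive means inhibition below 25%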
GSIS activator – primary screen for activators of insulin secretion dependent on glucose, INS-1E cells, GLuc reporter luminescence; INS-1E GLuc reporter insulin secretion, 2-3 h; activation, % at 16.6 µM; hit rate 0.61% among 370,000;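 active means lowest replicate activation of at least 40%, so every replicate reaches that level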;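 further: 0% = median of neutral control wells and 100% = median of IBMX positive control wells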
GSK3B inh – blocks human GSK3beta kinase activity | activity score (negative = inhibition), % at 10 µM | hit rate 0.038% among 300,000 | AID 2097 | GST-GSK3beta kinase, ADP-Glo luminescence, 60 min; hits give low values;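 active means more than half of replicate wells score below -50%, meaning over 50% inhibition versus plate controls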;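 further: 0% = median DMSO wells and -100% = median GW8510 positive control wells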
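Assay system: GST-tagged human GSK3beta kinase, cell-free; Input: 1.6 ng GSK3beta; Medium: Tris/MgCl2 kinase buffer; Timing: 60 min enzyme reaction, room temperature; Signal: ADP-Glo luminescence quantifying ADP generated by kinase; Evaluation: score relative to plate controls; Benchmarks: DMSO neutral wells and GW8510 at 20 µM as positive.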
CDK5 inh – blocks human CDK5/p35 kinase activity; AID 488839; Recombinant CDK5/p35, ADP-Glo luminescence, 60 min; inhibition, % at 10 µM; hit rate 0.01% among 330,000; Q00535+Q15078;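 active means highest replicate inhibition of at least 50% and at least 75% of replicates reaching 50%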;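 further: plate controls were DMSO neutral control for no effect and GW8510 at 10 µM for full effect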
* = called active by the depositor; [ ] = dose if it differs, or a comment.

Screening COc1ccc(/C=c2\s/c(=C\C(=O)C(C)(C)C)[nH]c2=O)cc1O returned GSK3 alpha inh 63*, HIV Env fusion -11, STK33 inh 8, GSIS activator -6, GSK3B inh -46 and CDK5 inh 2.
For CCC(=O)Nc1ccc2c(c1)OC[C@H](C)N(C(=O)CC)C[C@H](C)[C@@H](OC)CN(C)C2=O the results were GSIS activator 0.
Screening CC(C)(C)c1nc2ccc(Cl)cn2c1CC1CCCCC1 returned HIV Env fusion 2 and GSIS activator 53*.
Screening c1ccc(-c2nnc3n2-c2ccccc2SC3)cc1 returned GSK3 alpha inh 0, HIV Env fusion 2, STK33 inh -9, GSIS activator 58*, GSK3B inh 1 and CDK5 inh 1.
For CCS(=O)(=O)N1CC2(C1)[C@@H](c1ccccc1)[C@@H](CO)N2C(=O)C1CC1 the results were GSIS activator 15.
COc1ccc(S(=O)(=O)N2C[C@@H](O)COC[C@H]3O[C@H](CC(=O)NCc4ccc(Cl)c(Cl)c4)CC[C@@H]32)cc1 was read as HIV Env fusion 11[16.7 µM] and GSIS activator -34.
Screening Cc1ccc(S(=O)(=O)N2CCC(C(=O)Nc3nnc(-c4ccc(F)cc4)s3)CC2)cc1 returned GSK3 alpha inh 2, HIV Env fusion -24, STK33 inh -1, GSIS activator 29, GSK3B inh 1 and CDK5 inh 0.
`Cc1noc(C)c1S(=O)(=O)N(C)C[C@H]1OCCCC[C@@H](C)Oc2ccc(NC(=O)Nc3ccc(C(F)(F)F)cc3)cc2C(=O)N([C@H](C)CO)C[C@@H]1C` gave HIV Env fusion 12[16.7 µM] and GSIS activator 11.
`C[C@@H]1CN([C@H](C)CO)C(=O)c2cccc(NS(=O)(=O)c3cn(C)cn3)c2O[C@H]1CN(C)C(=O)Nc1ccc(F)cc1` gave HIV Env fusion 73*[16.7 µM] and GSIS activator -5.
CC(=O)N(C)C[C@@H]1Oc2ccc(NS(C)(=O)=O)cc2CC(=O)N(C)C[C@@H]1C was read as GSIS activator 11.
For COc1ccc(OC)c(Nc2nc(N)c([N+](=O)[O-])c(NC3CCCCC3)n2)c1 the results were GSK3 alpha inh 2, HIV Env fusion 6, STK33 inh 0, GSIS activator -3, GSK3B inh 3 and CDK5 inh 0.
CN(C)CCOc1ccc(-c2c(-c3ccccc3)sc3ccccc23)cc1 was read as GSK3 alpha inh 4, HIV Env fusion -8, STK33 inh 3, GSIS activator 446* and CDK5 inh 0.
`COc1ccc([N+](=O)[O-])cc1Nc1c2ccccc2nc2ccccc12` gave GSK3 alpha inh 2, HIV Env fusion 79*, STK33 inh 0, GSIS activator -2, GSK3B inh 0 and CDK5 inh 0.
O=C(O)Cn1cc(/C=c2/sc3nc4ccccc4n3c2=O)c2ccccc21 was read as GSK3 alpha inh -2, HIV Env fusion -48, STK33 inh 32*, GSIS activator 2, GSK3B inh -2 and CDK5 inh -2.
For C[C@@H]1CN([C@@H](C)CO)C(=O)CCCn2cc(nn2)CO[C@@H]1CN(C)Cc1cccc(C(=O)O)c1 the results were GSIS activator 8.
COc1ccc(O)c(-c2nc(N)nc(N)n2)c1 was read as GSK3 alpha inh 72*, HIV Env fusion 32, STK33 inh 41*, GSIS activator 26 and CDK5 inh 24.
`O=C(OCn1ncc(Br)c(Br)c1=O)c1ccccc1Cl` gave GSK3 alpha inh -7, STK33 inh 1, GSIS activator 115*, GSK3B inh -3 and CDK5 inh -1.
Screening CCOc1ccc(/C=C2\SC(=S)N(NS(=O)(=O)c3ccccc3)C2=O)cc1OC returned GSK3 alpha inh -10, HIV Env fusion 0, STK33 inh 0, GSIS activator 62*, GSK3B inh 6 and CDK5 inh -1.
Screening COc1ccc([C@H]2CC(=O)C=C(c3ccc(F)cc3OCc3ccccc3)C2)cc1OC returned GSK3 alpha inh -2, HIV Env fusion 72*, STK33 inh -1 and CDK5 inh 1.
`CN1CCN(C=NC2=NN(c3cccc(C(F)(F)F)c3)CC2)CC1` gave GSK3 alpha inh 0, HIV Env fusion 14, STK33 inh 30*, GSIS activator 2, GSK3B inh 0 and CDK5 inh -2.
Cc1c(C(=O)Nc2ccncc2)sc2nc(-c3ccccc3)cn12 was read as GSK3 alpha inh -8, HIV Env fusion 44, STK33 inh 2, GSIS activator 5, GSK3B inh -1 and CDK5 inh 0.
NC(=S)N/N=C/c1cn(CCC(=O)O)nc1-c1cccc(Br)c1 was read as GSK3 alpha inh 1, HIV Env fusion -4, STK33 inh 1, GSIS activator 17, GSK3B inh -3 and CDK5 inh 1.
Screening CC(=O)N1C(c2ccccc2O)C[C@]2(C)CC(=O)NC12 (some centres not stated) returned GSK3 alpha inh -2, HIV Env fusion 4, STK33 inh -2, GSIS activator 14, GSK3B inh 1 and CDK5 inh -9.
For COc1ccc(COCC(CC(C)C)N2CCN(C(=O)c3cccc(C(F)(F)F)c3)CCC2=O)cc1 (configuration not stated) the results were HIV Env fusion -3, STK33 inh -3, GSIS activator -16, GSK3B inh 2 and CDK5 inh 1.
For Nc1nc(N)nc(-c2cc(F)ccc2O)n1 the results were GSK3 alpha inh 9, HIV Env fusion 6, STK33 inh 14, GSIS activator -2 and CDK5 inh 13.
CC(C)C[C@@]12C(=O)N(c3cccc(Cl)c3)C(=O)N1[C@H](c1ccc(Cl)cc1)[C@@H]1C(=O)N(C3CCCCC3)C(=O)[C@@H]12 was read as HIV Env fusion 67*, STK33 inh -1, GSIS activator 15, GSK3B inh -2 and CDK5 inh 0.
For COc1ccc(S(=O)(=O)Nc2ccc3c(c2)CC(=O)N([C@H](C)CO)C[C@H](C)[C@H](CN(C)S(=O)(=O)c2ccc(F)cc2)O3)cc1 the results were HIV Env fusion 91*[16.7 µM] and GSIS activator -6.
`Cc1ccc(-c2nn(-c3ccccc3)cc2/C=C(\C#N)C(=O)NCc2ccccc2)cc1` gave GSK3 alpha inh 0, HIV Env fusion -76, STK33 inh -5, GSIS activator 20, GSK3B inh -4 and CDK5 inh 2.
CCOc1ccc(NC(=O)NCc2ccccn2)cc1 was read as GSK3 alpha inh 2, HIV Env fusion 58*, STK33 inh -1, GSIS activator 19, GSK3B inh -4 and CDK5 inh -1.
COc1ccccc1C(CCNCc1ccc(N(C)C)cc1)c1ccc(OC(C)C)cc1 (configuration not stated) was read as GSK3 alpha inh 0, HIV Env fusion 55*, STK33 inh 1, GSIS activator -34, GSK3B inh -1 and CDK5 inh 0.

Screening results as filed in PubChem BioAssay.
